SMILES strings stand for the structures.

From ChEMBL document CHEMBL1123358, “Design and synthesis of sodium (beta R*, gamma S*)-4-[[3-(4-acetyl-3-hydroxy-2-propylphenoxy)propyl] thio]-gamma-hydroxy-beta-methylbenzenebutanoate: a novel, selective, and orally active receptor antagonist of leukotriene D4” (J Med Chem, 1986) come the findings set out here.

The species entered for the first test is Cavia porcellus. The test can be described thus: In vitro inhibition of responses induced by LTD4 in Isolated terminal guinea pig ileum segments at 0.1 ug/mL. Type of test: functional.
Settings: not given
The gist of the method: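 Terminal ileum segments (2.5 cm) in aerated Krebs-bicarbonate with atropine (10⁻⁶ M) and timolol maleate (0.5 μg/mL), held under 1 g passive force. After equilibration, submaximal control contractions to LTD₄ (0.3 ng/mL) were recorded. Test substance was given for 30 s, then the control LTD₄ concentration was re-added and tension was measured. Percent inhibition is at 0.1 μg/mL, mean ± SEM of three determinations.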
A word on the inhibition: it is the change of the read-out against control, counted positive when it falls. Read a low inhibition as a weak effect. Turning to `CCCc1c(OCCCSc2ccc(CC(=O)O)cc2)ccc(C(C)=O)c1O`, the inhibition at 0.1 µg/mL turned out to be 65%.

Consider `CCCc1c(OCCCSc2ccc(C(O)CCC(=O)O)cc2)ccc(C(C)=O)c1O` (centres undefined), for which the inhibition at 0.1 µg/mL came out at 65%.

Turning to `CCCc1c(OCCCOc2ccc(C(=O)CCC(=O)O)cc2)ccc(C(C)=O)c1O`, the inhibition at 0.1 µg/mL turned out to be 49%.

Turning to `CCCc1c(OCC(O)CSc2ccc(C(=O)CCC(=O)O)cc2F)ccc(C(C)=O)c1O` (centres undefined), testing at 0.1 µg/mL gave an inhibition of 32%.

For the compound `CCCc1c(OCCCSc2ccc(C(=O)CCC(=O)O)cc2)ccc(C(C)=O)c1O`, at 0.1 µg/mL the inhibition was 63%.

`CCCc1c(OCCCSc2ccc(C(O)C(C)(C)CC(=O)[O-])cc2)ccc(C(C)=O)c1O.[Na+]` (centres undefined) had an inhibition at 0.1 µg/mL of 45%.

In turn, `CCCc1c(OCCCSc2ccc(C(=O)CCc3nnn[nH]3)cc2)ccc(C(C)=O)c1O` had an inhibition at 0.1 µg/mL of 63%.

`CCCc1c(OCCCSc2ccc(C(=O)CCC(=O)O)cc2F)ccc(C(C)=O)c1O` came in with an inhibition at 0.1 µg/mL of 82%.

Compound `CCCc1c(OCCCOc2ccc(C(=O)CCC(=O)O)cc2F)ccc(C(C)=O)c1O` came in with an inhibition at 0.1 µg/mL of 81%.

As for `CCCc1c(OCCCOc2ccc(C(=O)CCC(=O)O)cc2C)ccc(C(C)=O)c1O`, the inhibition at 0.1 µg/mL worked out at 53%.

Consider `CCCc1cc(C(=O)CCC(=O)O)ccc1SCCCOc1ccc(C(C)=O)c(O)c1CCC`, for which the inhibition at 0.1 µg/mL worked out at 37%.

`CCCc1c(OCC(O)COc2ccc3c(=O)cc(C(=O)O)oc3c2CCC)ccc(C(C)=O)c1O` (centres undefined) [FPL-55712]: the inhibition at 0.1 µg/mL amounted to 83%.

Consider `CCCc1c(OCCCSc2ccc(C(O)C(C)CC(=O)[O-])cc2)ccc(C(C)=O)c1O.[Na+]` (centres undefined), for which 0.1 µg/mL produced 62% inhibition.

As to `CCCc1c(OCCCSc2ccc(C(O)[C@@H](C)CC(=O)[O-])cc2)ccc(C(C)=O)c1O.[Na+]` (some centres undefined), testing at 0.1 µg/mL gave an inhibition of 73%.

Another test relates to Cavia porcellus. The test can be described thus: In vivo activity against bronchoconstrictions induced by LTD4 (0.2 ug/kg, iv) in anesthetized guinea pig following id administration of compound. Type of test: functional.
Settings: not given
The gist of the method: (§1)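 Anesthetized, artificially ventilated guinea pigs received a single intraduodenal dose, then iv LTD₄ (0.2 μg/kg) bronchoconstriction challenge. Effective dose is the minimum dose giving more than 50% inhibition of bronchoconstriction within 50 min after dosing, with the number of experiments in parentheses.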
On to `CCCc1c(OCCCSc2ccc(CC(=O)O)cc2)ccc(C(C)=O)c1O`, for which the ED worked out at 10 mg/kg.

With `CCCc1c(OCCCSc2ccc(C(O)CCC(=O)O)cc2)ccc(C(C)=O)c1O` (centres undefined), the ED stood at 10 mg/kg.

The compound `CCCc1c(OCCCOc2ccc(C(=O)CCC(=O)O)cc2)ccc(C(C)=O)c1O` had an ED of 5 mg/kg.

`CCCc1c(OCC(O)CSc2ccc(C(=O)CCC(=O)O)cc2F)ccc(C(C)=O)c1O` (centres undefined): the ED was more than 10 mg/kg.

In turn, `CCCc1c(OCCCSc2ccc(C(=O)CCC(=O)O)cc2)ccc(C(C)=O)c1O` yielded an ED of 10 mg/kg.

The compound `CCCc1c(OCCCSc2ccc(C(O)C(C)(C)CC(=O)[O-])cc2)ccc(C(C)=O)c1O.[Na+]` (centres undefined) showed an ED of 5 mg/kg.

`CCCc1c(OCCCSc2ccc(C(=O)CCc3nnn[nH]3)cc2)ccc(C(C)=O)c1O` displayed an ED of more than 10 mg/kg.

`CCCc1c(OCCCSc2ccc(C(=O)CCC(=O)O)cc2F)ccc(C(C)=O)c1O` had an ED of 10 mg/kg.

The compound `CCCc1c(OCCCOc2ccc(C(=O)CCC(=O)O)cc2F)ccc(C(C)=O)c1O` showed an ED of 10 mg/kg.

On to `CCCc1c(OCCCOc2ccc(C(=O)CCC(=O)O)cc2C)ccc(C(C)=O)c1O`, for which the ED was more than 10 mg/kg.

In turn, `CCCc1cc(C(=O)CCC(=O)O)ccc1SCCCOc1ccc(C(C)=O)c(O)c1CCC` registered an ED of 10 mg/kg.

In the case of `CCCc1c(OCC(O)COc2ccc3c(=O)cc(C(=O)O)oc3c2CCC)ccc(C(C)=O)c1O` (centres undefined) [FPL-55712], the ED was more than 10 mg/kg.

As to `CCCc1c(OCCCSc2ccc(C(O)C(C)CC(=O)[O-])cc2)ccc(C(C)=O)c1O.[Na+]` (centres undefined), the ED was more than 10 mg/kg.

In the case of `CCCc1c(OCCCSc2ccc(C(O)[C@@H](C)CC(=O)[O-])cc2)ccc(C(C)=O)c1O.[Na+]` (some centres undefined), the ED was determined as 5 mg/kg.

For another test, the system named is Cavia porcellus. The test can be described thus: In vivo activity against bronchoconstrictions induced by LTD4 (0.2 ug/kg, iv) in anesthetized guinea pig following iv administration of compound. Type of test: functional.
Settings: not given
The gist of the method: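 Artificially ventilated, anesthetized guinea pigs were challenged with LTD₄ 0.2 μg/kg iv. Drug was given iv in cumulative doses, 5 min before each successive LTD₄ challenge. ED₅₀ is from one to two determinations, or mean ± SEM where repeated, with n in parentheses.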
What is called ED50 is the midpoint of the dose-response relation. Low values mean an effect at a small dose, high ones a need for a large dose. Turning to `CCCc1c(OCCCSc2ccc(CC(=O)O)cc2)ccc(C(C)=O)c1O`, the ED50 amounted to 1.3 mg/kg.

Turning to `CCCc1c(OCCCSc2ccc(C(O)CCC(=O)O)cc2)ccc(C(C)=O)c1O` (centres undefined), the ED50 stood at 0.5 mg/kg.

In turn, `CCCc1c(OCCCOc2ccc(C(=O)CCC(=O)O)cc2)ccc(C(C)=O)c1O` yielded an ED50 of 1.1 mg/kg.

Take `CCCc1c(OCC(O)CSc2ccc(C(=O)CCC(=O)O)cc2F)ccc(C(C)=O)c1O` (centres undefined): the ED50 was 0.9 mg/kg.

In the case of `CCCc1c(OCCCSc2ccc(C(=O)CCC(=O)O)cc2)ccc(C(C)=O)c1O`, it took a dose of 1.1 mg/kg to reach the 50% effect level (ED50).

`CCCc1c(OCCCSc2ccc(C(O)C(C)(C)CC(=O)[O-])cc2)ccc(C(C)=O)c1O.[Na+]` (centres undefined) yielded an ED50 of 0.5 mg/kg.

Turning to `CCCc1c(OCCCSc2ccc(C(=O)CCc3nnn[nH]3)cc2)ccc(C(C)=O)c1O`, the ED50 turned out to be 0.6 mg/kg.

With `CCCc1c(OCCCSc2ccc(C(=O)CCC(=O)O)cc2F)ccc(C(C)=O)c1O`, the ED50 was determined as 1.1 mg/kg.

Compound `CCCc1c(OCCCOc2ccc(C(=O)CCC(=O)O)cc2F)ccc(C(C)=O)c1O` registered an ED50 of 1 mg/kg.

In the case of `CCCc1cc(C(=O)CCC(=O)O)ccc1SCCCOc1ccc(C(C)=O)c(O)c1CCC`, the 50% effect level (ED50) was put at a dose of 0.2 mg/kg.

`CCCc1c(OCC(O)COc2ccc3c(=O)cc(C(=O)O)oc3c2CCC)ccc(C(C)=O)c1O` (centres undefined) [FPL-55712] had a median effective dose (ED50) of 0.1 mg/kg.

Compound `CCCc1c(OCCCSc2ccc(C(O)C(C)CC(=O)[O-])cc2)ccc(C(C)=O)c1O.[Na+]` (centres undefined) displayed an ED50 of 1.5 mg/kg.

Take `CCCc1c(OCCCSc2ccc(C(O)[C@@H](C)CC(=O)[O-])cc2)ccc(C(C)=O)c1O.[Na+]` (some centres undefined): it took a dose of 0.26 mg/kg to reach the 50% effect level (ED50).

Another test deals with T1, Cysteinyl leukotriene receptor 1 (Cavia porcellus, UniProt Q2NNR5).
T1 sequence (Q2NNR5 whole entry): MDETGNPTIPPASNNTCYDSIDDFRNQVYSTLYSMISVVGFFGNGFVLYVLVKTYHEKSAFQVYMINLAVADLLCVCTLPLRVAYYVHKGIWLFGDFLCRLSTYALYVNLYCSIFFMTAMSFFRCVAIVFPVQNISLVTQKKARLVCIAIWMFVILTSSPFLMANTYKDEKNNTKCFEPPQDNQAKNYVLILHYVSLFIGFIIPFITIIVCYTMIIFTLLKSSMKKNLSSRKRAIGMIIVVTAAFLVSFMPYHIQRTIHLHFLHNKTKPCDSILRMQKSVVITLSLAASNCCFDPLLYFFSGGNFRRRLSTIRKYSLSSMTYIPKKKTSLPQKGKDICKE
The test can be described thus: Compound was tested for inhibition of radioligand [3H]LTC4 binding to Cysteinyl leukotriene D4 receptor in guinea pig lung membranes. Type of test: cell membranes, Membrane.
Settings: not given
In general, Ki refers to the equilibrium dissociation constant of an inhibitor or competing ligand from its target. A higher Ki goes with lower affinity. The compound `CCCc1c(OCCCSc2ccc(C(O)[C@@H](C)CC(=O)[O-])cc2)ccc(C(C)=O)c1O.[Na+]` (some centres undefined) displayed a Ki of 8.6 µM.

Another test deals with Cavia porcellus. The test can be described thus: In vivo activity against bronchoconstrictions induced by LTD4 (0.2 ug/kg, iv) in anesthetized guinea pig administered intraduodenally at 5 mg/kg concentration of compound. Type of test: functional. Particulars: route intraduodenal. The gist of the method: as §1
By inhibition in vivo is commonly meant the change of the read-out against control, counted positive when it falls. Compound `CCCc1c(OCCCSc2ccc(C(O)[C@@H](C)CC(=O)[O-])cc2)ccc(C(C)=O)c1O.[Na+]` (some centres undefined) came in with an inhibition in vivo at 5 mg/kg of more than 50%.

Another test concerns the target T1, Cysteinyl leukotriene receptor 1. The test can be described thus: Compound was tested for inhibition of radioligand [3H]LTD4 binding to Cysteinyl leukotriene D4 receptor in guinea pig lung membranes.
Settings: not given
The test is classed as cell membranes, Membrane.
Compound `CCCc1c(OCCCSc2ccc(C(O)[C@@H](C)CC(=O)[O-])cc2)ccc(C(C)=O)c1O.[Na+]` (some centres undefined) displayed a Ki of 0.4 µM.
